Results on 3 compounds are retold here after publication PMC2193166 (The Journal of Experimental Medicine, 2000).

No end group written: not given here. *: point of attachment. 125I = [125I]*

The target in one test is B/A254 (Homo sapiens, UniProt P25090+Q15722). Nature of the test: ^3H-LTB4 binding, B/A254-transfected HEK293 cells.
The next test relates to human PMNs. Nature of the test: Human PMN chemotaxis, 48-well microchamber. Format: cell-based. The essentials:
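Freshly isolated human PMNs were preincubated with vehicle or test compound (10 nM) for 30 min at 37°C and loaded at 5 × 10^4/well into the upper wells of a 48-well chamber fitted with an uncoated 5-μm polycarbonate membrane. The lower wells held peptide (1 nM), test compound, or vehicle (RPMI, 0.1% ethanol). After 60 min at 37°C, migrated cells were Diff-Quik stained and counted by light microscopy. Migration index was chemoattractant over vehicle; three donors.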

Another test has as its system PMNs. Nature of the test: Direct binding of ^125I-labeled MHC binding peptide with PMNs. The arrangement: species or system human. Conditions: n = 3, data not shown.
The next test has as its target T1, ALXR (Homo sapiens, UniProt P25090).
T1 sequence (P25090 1-351): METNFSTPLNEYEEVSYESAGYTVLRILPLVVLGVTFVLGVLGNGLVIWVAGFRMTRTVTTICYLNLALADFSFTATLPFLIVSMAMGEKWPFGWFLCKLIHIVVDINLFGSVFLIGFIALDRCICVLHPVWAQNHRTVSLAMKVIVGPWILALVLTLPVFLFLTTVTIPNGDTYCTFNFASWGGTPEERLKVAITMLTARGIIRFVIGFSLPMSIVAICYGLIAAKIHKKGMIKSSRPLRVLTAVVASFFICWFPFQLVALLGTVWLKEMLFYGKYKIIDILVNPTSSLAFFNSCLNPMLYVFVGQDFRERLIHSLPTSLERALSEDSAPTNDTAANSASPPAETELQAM
Conditions: cited from earlier work.

With `CCCCC/C=C\C[C@@H](O)/C=C/C=C\C=C\[C@@H](O)CCCC(=O)O` [^3H-LTB4, [5,6,8,9,11,12, 14,15-^3H]-LTB4], at B/A254, the “specific ^3H-LTB4 binding (in words)” value was “failed to specifically bind”.
In the case of “^125I-labeled peptide: MHC binding peptide iodinated at the Tyr residue (MY(125I)FINILTL)”, the “PMN chemotaxis (in words)” value in the test with human PMNs was “did not promote PMN chemotaxis”. The “specific binding to PMNs” value with PMNs is given as “nor did it show specific binding”.
In the case of serum amyloid protein A [SAA], at ALXR, the “concentration required to evoke responses” value is given as “micromolar”.
